{"source": "ChEMBL document CHEMBL1136172", "about": "“Pyrrolo[2,3-h]quinolinones: synthesis and photochemotherapic activity” (Bioorg Med Chem Lett, 2003)", "format_in_all_cases": "functional, cell-based", "details_in_all_cases": "HT-1080, light or radiation study", "key": {"HT-1080 [1]": {"test_system": "HT-1080", "assay": "Inhibition of cell growth after irradiation at UVA dose of 6.5 J/cmE-2 in HT1080 human fibrosarcoma cell line", "summary_of_the_method": "(§1)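 HT-1080 cells from exponential culture seeded at 5×10⁴ cells/mL in DMEM with 10% FBS and penicillin/streptomycin, and allowed to adhere 18 h. Drug was dissolved in DMSO, diluted in HBSS pH 7.2 and incubated 30 min at 37 °C, 5% CO2. Cells were irradiated with lamps emitting mainly at 365 nm, then given medium for 72 h. Read-out was MTT versus untreated controls, with IC50 by linear regression from three experiments.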"}, "HT-1080 [2]": {"test_system": "HT-1080", "assay": "Inhibition of cell growth after irradiation at UVA dose of 2.6 J/cmE-2 in HT1080 human fibrosarcoma cell line", "summary_of_the_method": "as §1"}, "HT-1080 [3]": {"test_system": "HT-1080", "assay": "Inhibition of cell growth after irradiation at UVA dose of 3.2 J/cmE-2 in HT1080 human fibrosarcoma cell line", "summary_of_the_method": "as §1"}}, "data": [{"smiles": "Cc1cc2c(n1-c1ccccc1)CCc1cc(C(=O)c3ccccc3)c(O)nc1-2", "values": [{"measurement": "IC50", "setting": "HT-1080 [1]", "result": 1.7, "unit": "µM"}, {"measurement": "IC50", "setting": "HT-1080 [2]", "result": 6.6, "unit": "µM"}, {"measurement": "IC50", "setting": "HT-1080 [3]", "result": 4.6, "unit": "µM"}]}, {"smiles": "Cc1cc2c(n1C)CCc1cc(S(=O)(=O)c3ccccc3)c(O)nc1-2", "values": [{"measurement": "IC50", "setting": "HT-1080 [1]", "result": 16.4, "unit": "µM"}, {"measurement": "IC50", "setting": "HT-1080 [2]", "result": "> 20", "unit": "µM"}, {"measurement": "IC50", "setting": "HT-1080 [3]", "result": "> 20", "unit": "µM"}]}, {"smiles": "Cc1cc2c(n1C)CCc1cc(C(=O)c3ccccc3)c(O)nc1-2", "values": [{"measurement": "IC50", "setting": "HT-1080 [1]", "result": "> 20", "unit": "µM"}, {"measurement": "IC50", "setting": "HT-1080 [2]", "result": "> 20", "unit": "µM"}, {"measurement": "IC50", "setting": "HT-1080 [3]", "result": "> 20", "unit": "µM"}]}, {"smiles": "Cc1cc2c(n1-c1ccccc1)CCc1cc(S(=O)(=O)c3ccccc3)c(O)nc1-2", "values": [{"measurement": "IC50", "setting": "HT-1080 [1]", "result": 0.4, "unit": "µM"}, {"measurement": "IC50", "setting": "HT-1080 [2]", "result": 3.6, "unit": "µM"}, {"measurement": "IC50", "setting": "HT-1080 [3]", "result": 2.3, "unit": "µM"}]}, {"smiles": "Cc1cc2c(n1-c1ccccc1)CCc1cc(C#N)c(O)nc1-2", "values": [{"measurement": "IC50", "setting": "HT-1080 [1]", "result": 11.1, "unit": "µM"}, {"measurement": "IC50", "setting": "HT-1080 [2]", "result": "> 20", "unit": "µM"}, {"measurement": "IC50", "setting": "HT-1080 [3]", "result": 13.1, "unit": "µM"}]}, {"smiles": "Cc1cc2c(n1Cc1ccccc1)CCc1cc(C(=O)c3ccccc3)c(O)nc1-2", "values": [{"measurement": "IC50", "setting": "HT-1080 [1]", "result": 1.9, "unit": "µM"}, {"measurement": "IC50", "setting": "HT-1080 [2]", "result": 14.7, "unit": "µM"}, {"measurement": "IC50", "setting": "HT-1080 [3]", "result": 9, "unit": "µM"}]}, {"smiles": "Cc1cc2c(n1Cc1ccccc1)CCc1cc(S(=O)(=O)c3ccccc3)c(O)nc1-2", "values": [{"measurement": "IC50", "setting": "HT-1080 [1]", "result": 1.8, "unit": "µM"}, {"measurement": "IC50", "setting": "HT-1080 [2]", "result": "> 20", "unit": "µM"}, {"measurement": "IC50", "setting": "HT-1080 [3]", "result": 15.1, "unit": "µM"}]}, {"smiles": "O=c1ccc2ccc3occc3c2o1", "note": "[ANGELICIN]", "values": [{"measurement": "IC50", "setting": "HT-1080 [1]", "result": 2.5, "unit": "µM"}, {"measurement": "IC50", "setting": "HT-1080 [2]", "result": 15.7, "unit": "µM"}, {"measurement": "IC50", "setting": "HT-1080 [3]", "result": 2.6, "unit": "µM"}]}, {"smiles": "COc1c2ccoc2cc2oc(=O)ccc12", "note": "[BERGAPTEN]", "values": [{"measurement": "IC50", "setting": "HT-1080 [1]", "result": 0.9, "unit": "µM"}, {"measurement": "IC50", "setting": "HT-1080 [2]", "result": 8.5, "unit": "µM"}, {"measurement": "IC50", "setting": "HT-1080 [3]", "result": 1.8, "unit": "µM"}]}, {"smiles": "COc1c2occc2cc2ccc(=O)oc12", "note": "[METHOXSALEN]", "values": [{"measurement": "IC50", "setting": "HT-1080 [1]", "result": 1.5, "unit": "µM"}, {"measurement": "IC50", "setting": "HT-1080 [2]", "result": 7.8, "unit": "µM"}, {"measurement": "IC50", "setting": "HT-1080 [3]", "result": 2.1, "unit": "µM"}]}]}
